Each block holds one molecule with its values, some of them ahead of it. Activity calls are given as the source filed them. The rule behind the calls is not given here.
Assays:
Streptococcus mutans [1] = assay: Inhibition of biofilm formation of Streptococcus mutans UA159 at 200 uM after 16 hrs by crystal violet staining; assay type: functional; details: for inhibition at 200 µM: UA159, 16 h
Summary of the method: (§1)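 S. mutans UA159 co-incubated with compound at various concentrations; biofilm quantified by crystal violet protocol, read at OD562.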

Streptococcus mutans [2] = assay: Growth inhibition of Streptococcus mutans UA159 at 200 uM after 24 hrs; assay type: organism-based; details: for growth inhibition (GI): streptococcus mutans, […], 24 h, 200 µM; for inhibition at 200 µM: Streptococcus mutans, UA159, 24 h, read-out: GI
Summary of the method: (§2)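 S. mutans UA159, S. sanguinis or S. gordonii co-incubated with compound at various concentrations; growth read as OD470; inhibition expressed relative to DMSO.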

Streptococcus gordonii = assay: Growth inhibition of Streptococcus gordonii at 200 uM after 24 hrs; assay type: organism-based; details: read-out: GI; summary of the method: as §2
Streptococcus mutans [3] = assay: Inhibition of biofilm formation of Streptococcus mutans UA159 after 16 hrs by crystal violet staining based serial dilution method; assay type: functional, organism-based; summary of the method: as §1
Streptococcus mutans [4] = assay: Growth inhibition of Streptococcus mutans UA159 after 16 hrs; assay type: organism-based
Summary of the method: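 S. mutans UA159 co-incubated with compound at various concentrations; growth measured at OD470.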

Streptococcus sanguinis = assay: Growth inhibition of Streptococcus sanguinis SK36 at 200 uM after 24 hrs; details: SK36, 24 h, read-out: GI; summary of the method: as §2
Streptococcus mutans [5] = assay: Selectivity index, ratio of growth inhibition IC50 for Streptococcus mutans UA159 to biofilm inhibition IC50 for Streptococcus mutans UA159
Streptococcus mutans [6] = assay: Inhibition of biofilm formation of Streptococcus mutans UA159 at 25 to 100 uM by Syto9 staining based assay; assay type: functional, organism-based
Summary of the method: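 S. mutans UA159 wild type co-incubated with compound at various concentrations; resulting biofilms stained with Syto9 and examined by microscopy.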

[7] = biological target: T1, Glucosyltransferase-SI (Streptococcus mutans serotype c (strain ATCC 700610 / UA159)) (UniProt P13470); assay: Inhibition of Wild-type Streptococcus mutans UA159 glucosyltransferase C at 50 uM by zymography
T1 sequence (whole entry): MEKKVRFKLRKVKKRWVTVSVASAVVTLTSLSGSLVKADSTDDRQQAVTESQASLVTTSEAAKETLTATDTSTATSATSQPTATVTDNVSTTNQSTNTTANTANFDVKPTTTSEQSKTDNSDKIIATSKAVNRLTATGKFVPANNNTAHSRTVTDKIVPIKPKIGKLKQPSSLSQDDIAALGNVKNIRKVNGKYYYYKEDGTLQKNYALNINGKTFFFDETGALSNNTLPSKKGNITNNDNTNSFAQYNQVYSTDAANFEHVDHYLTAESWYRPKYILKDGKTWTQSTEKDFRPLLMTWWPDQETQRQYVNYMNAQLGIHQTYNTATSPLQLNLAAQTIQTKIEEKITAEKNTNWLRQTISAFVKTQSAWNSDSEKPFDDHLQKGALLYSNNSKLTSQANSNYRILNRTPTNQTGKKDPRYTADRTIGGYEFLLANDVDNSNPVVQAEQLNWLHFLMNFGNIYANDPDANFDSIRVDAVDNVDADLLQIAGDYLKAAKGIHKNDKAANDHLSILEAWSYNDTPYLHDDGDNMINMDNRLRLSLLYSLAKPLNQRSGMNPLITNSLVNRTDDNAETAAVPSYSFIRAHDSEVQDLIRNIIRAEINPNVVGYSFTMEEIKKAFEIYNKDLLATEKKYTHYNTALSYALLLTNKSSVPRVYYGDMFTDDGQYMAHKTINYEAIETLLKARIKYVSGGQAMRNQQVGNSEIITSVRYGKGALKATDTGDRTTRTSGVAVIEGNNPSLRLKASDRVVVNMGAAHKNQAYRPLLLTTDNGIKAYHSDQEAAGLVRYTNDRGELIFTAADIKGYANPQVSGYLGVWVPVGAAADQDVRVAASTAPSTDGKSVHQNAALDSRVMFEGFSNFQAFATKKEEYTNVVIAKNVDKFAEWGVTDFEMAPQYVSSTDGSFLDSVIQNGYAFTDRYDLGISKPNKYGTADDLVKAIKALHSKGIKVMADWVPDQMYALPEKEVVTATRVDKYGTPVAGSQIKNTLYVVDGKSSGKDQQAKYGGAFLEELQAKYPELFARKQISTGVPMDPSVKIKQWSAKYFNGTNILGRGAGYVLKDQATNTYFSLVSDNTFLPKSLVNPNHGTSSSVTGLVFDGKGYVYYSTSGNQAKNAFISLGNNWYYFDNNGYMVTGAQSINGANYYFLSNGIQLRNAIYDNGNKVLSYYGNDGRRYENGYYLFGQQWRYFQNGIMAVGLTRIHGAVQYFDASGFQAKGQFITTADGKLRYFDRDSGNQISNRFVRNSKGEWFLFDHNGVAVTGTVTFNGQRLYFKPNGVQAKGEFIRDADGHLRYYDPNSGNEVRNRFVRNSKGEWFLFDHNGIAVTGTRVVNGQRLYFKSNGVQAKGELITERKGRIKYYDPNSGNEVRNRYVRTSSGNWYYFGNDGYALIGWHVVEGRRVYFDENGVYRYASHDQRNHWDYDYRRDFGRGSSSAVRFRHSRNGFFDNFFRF
Summary of the method: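 Compound (50 µM) added to overnight S. mutans UA159 wild-type cultures; Gtfs concentrated from supernatants, run on duplicate SDS-PAGE; second gel used for zymogram, glucan band intensity taken as Gtf activity.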

[8] = biological target: T1, Glucosyltransferase-SI (Streptococcus mutans serotype c (strain ATCC 700610 / UA159)); assay: Inhibition of Wild-type Streptococcus mutans UA159 glucosyltransferase C at 50 uM by coomassie blue staining based SDS-PAGE method
Summary of the method: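 Compound (50 µM) added to overnight S. mutans UA159 wild-type cultures; Gtfs collected and concentrated from supernatants, run on SDS-PAGE in duplicate; one gel Coomassie blue stained for protein levels.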

[9] = Streptococcus mutans, UA159, 16 h
[10] = Streptococcus mutans, UA159, 16 h, read-out: IC50

Structure (SMILES): O=C(/C=C/c1ccccc1)c1ccc(O)cc1O [2',4'-DIHYDROXYCHALCONE]
- inhibition (Streptococcus mutans [1]): inactive
- growth inhibition (GI) (Streptococcus mutans [2]): Not Active

- IC50 (Streptococcus mutans [3]): 32 µM
Structure (SMILES): O=C(/C=C/c1ccc(O)cc1O)c1cccc(O)c1 (stereo in doubt; 9) [listing 1 of 2 here]
- inhibition at 200 µM (Streptococcus gordonii): 10%
- inhibition at 200 µM (Streptococcus mutans [1]): 93%
- inhibition at 200 µM (Streptococcus mutans [2]): 10%
- IC50 (Streptococcus mutans [4]): Not Active
- inhibition at 200 µM (Streptococcus sanguinis): 10%

- IC50 (Streptococcus mutans [3]): 68 µM
Structure (SMILES): O=C(/C=C/c1ccc(O)cc1O)c1cccc(O)c1 (stereo in doubt; 9a)
- Ratio IC50 (Streptococcus mutans [5]): 9.4

Structure (SMILES): O=C(/C=C/c1ccc(O)cc1O)c1cccc(O)c1 (stereo in doubt; 9) [listing 2 of 2 here]
- inhibition (Streptococcus mutans [3]): Dose-dependent effect
- inhibition (Streptococcus mutans [6]): Active

Structure (SMILES): O=C(/C=C/c1ccccc1O)c1ccc(O)cc1O
- inhibition (Streptococcus mutans [1]): inactive
- growth inhibition (GI) (Streptococcus mutans [2]): Not Active

Structure (SMILES): COc1ccc(/C=C/C(=O)c2cc(N(C)C)c(O)c(N(C)C)c2)cc1
- inhibition (Streptococcus mutans [1]): inactive
- growth inhibition (GI) (Streptococcus mutans [2]): Not Active

- IC50 (Streptococcus mutans [3]; [9]): 34 µM
Structure (SMILES): COc1cc(C(=O)/C=C/c2ccccc2O)ccc1O
- inhibition at 200 µM (Streptococcus mutans [1]): 85%
- inhibition at 200 µM (Streptococcus mutans [2]): 71%
- IC50 (Streptococcus mutans [4]; [10]): 40 µM

Structure (SMILES): O=C(/C=C/c1cc(Cl)cc(Cl)c1O)c1cccc(O)c1
- inhibition at 200 µM (Streptococcus mutans [1]): 81%
- inhibition at 200 µM (Streptococcus mutans [2]): 82%

Structure (SMILES): O=C(/C=C/c1ccc(O)cc1)c1ccccc1O
- inhibition at 200 µM (Streptococcus mutans [1]): 27%
- inhibition at 200 µM (Streptococcus mutans [2]): 48%

- IC50 (Streptococcus mutans [3]; [9]): 61 µM
Structure (SMILES): COc1cc(/C=C/C(=O)c2ccccc2O)ccc1O
- inhibition at 200 µM (Streptococcus mutans [1]): 86%
- inhibition at 200 µM (Streptococcus mutans [2]): 85%
- IC50 (Streptococcus mutans [4]; [10]): 44 µM

- IC50 (Streptococcus mutans [3]): 224 µM
Structure (SMILES): O=C(/C=C/c1cc(O)c(O)cc1O)c1ccccc1O (stereo in doubt; 18c)
- IC50 (Streptococcus mutans [4]; [10]): 323 µM
- Ratio IC50 (Streptococcus mutans [5]): 1.5

- inhibition [7]: Active
- inhibition [8]: Active
Structure (SMILES): O=C(/C=C/c1cc(O)c(O)cc1O)c1ccccc1O (stereo in doubt; 18d) [listing 1 of 2 here]

Structure (SMILES): O=C(/C=C/c1ccccc1O)c1cccc(O)c1
- growth inhibition (GI) (Streptococcus mutans [2]): Not Active

Structure (SMILES): COc1ccc(/C=C/C(=O)c2ccc3c(c2)OCO3)cc1O
- inhibition (Streptococcus mutans [1]): inactive
- growth inhibition (GI) (Streptococcus mutans [2]): Not Active

Structure (SMILES): COc1ccc(/C=C/C(=O)c2cc(O)ccc2O)cc1
- inhibition at 200 µM (Streptococcus mutans [1]): 87%
- inhibition at 200 µM (Streptococcus mutans [2]): 76%

Structure (SMILES): COc1cc(/C=C/C(=O)c2ccc(O)cc2)cc(OC)c1OC
- growth inhibition (GI) (Streptococcus mutans [2]): Not Active

- IC50 (Streptococcus mutans [3]; [9]): 64 µM
Structure (SMILES): O=C(/C=C/c1cccc(O)c1)c1ccccc1O
- inhibition at 200 µM (Streptococcus mutans [1]): 84%
- inhibition at 200 µM (Streptococcus mutans [2]): 86%
- IC50 (Streptococcus mutans [4]; [10]): 32 µM

- IC50 (Streptococcus mutans [3]): 76 µM
Structure (SMILES): O=C(/C=C/c1cc(O)c(O)cc1O)c1ccccc1O (stereo in doubt; 18d) [listing 2 of 2 here]
- IC50 (Streptococcus mutans [4]; read-out: IC50): 376 µM
- Ratio IC50 (Streptococcus mutans [5]): 4.9

Structure (SMILES): COc1ccc(/C=C/C(=O)c2ccc(OC)c(OC)c2)cc1O
- inhibition at 200 µM (Streptococcus mutans [1]): 27%
- inhibition at 200 µM (Streptococcus mutans [2]): 30%
